Laboratory results as given in ChEMBL document CHEMBL1123397, “Antiarrhythmic activity of 17 beta-aminoestratrienes. Comparison of 3-ols and 3-acetates with the corresponding 3-(3-amino-2-hydroxypropyl) ethers” (1986).
Values after ≈ are worked out from the molar mass of the structure shown. Active and inactive are the calls of the source. The calls are words filed in the database; no cut-off is given here.

What was measured:
Rattus norvegicus [1] = test: Mean change in heart rate recorded 14 min after the administration of compound.; format: functional
How it was run: (§1)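 Test drug or vehicle was given i.v., and isoprenaline (10 µg/kg) 14 min later. Heart rate was read from the lead II ECG just before drug, at 14 min (pre-isoprenaline) and 1 min after isoprenaline. Compared by Student's t test; 7–12 animals per group; mean ± SEM.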

Cavia porcellus [2] = species on record: Cavia porcellus; test: Compound was tested for antiarrhythmic activity expressed as action potential height (AP) in guinea pig atria at 4(ug/mL) concentration; format: functional, Heart
How it was run: (§2)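 Guinea pig left atria pinned in a recording chamber, superfused with carbogen-gassed Krebs solution at 35 ± 0.5 °C and electrically stimulated. Transmembrane action potentials were recorded with conventional microelectrodes, giving RMP, AP height, APD50, APD90 and maximum rate of depolarization. Values are mean ± SEM from n cells across five preparations.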

Cavia porcellus [3] = species on record: Cavia porcellus; test: Compound was tested for antiarrhythmic activity (time taken to reach 50% repolarization) in guinea pig atria at 8(ug/mL) concentration; format: functional, Heart; how it was run: as §2
Cavia porcellus [4] = species on record: Cavia porcellus; test: Compound was tested for antiarrhythmic activity expressed as resting membrane potential (RMP) in guinea pig atria at 2 ug/mL concentration; format: functional; details: Heart; how it was run: as §2
Rattus norvegicus [5] = test: Effect on heart rate before isoprenaline induced tachycardia in the anesthetized rat at 0.5 mg/kg dose; format: functional
How it was run: (§3)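 Same ligation protocol in anaesthetised male Wistar rats. Heart rate was taken from the lead II ECG at three points: just before i.v. drug or vehicle, 14 min after it (just before isoprenaline 10 μg/kg), and 1 min after isoprenaline. Pre vs post rates and isoprenaline responses vs controls were compared by Student's t test. Mean ± SEM of 7-12 observations.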

Cavia porcellus [6] = species on record: Cavia porcellus; test: Concentration required to reduce maximum following frequencu (MFF) of isolated guinea pig atria by 25%; format: functional
How it was run: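 Guinea pig left atria in an organ bath of Krebs solution at 35 °C, gassed with carbogen, electrically driven, isometric contractions recorded. Drugs added cumulatively; maximum following frequency determined 6 min after each concentration. Concentration reducing MFF by 25% (EC25) calculated from six preparations.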

Rattus norvegicus [7] = test: Effect on heart rate on 1 min post isoprenaline induced tachycardia in the anesthetized rat at 0.5 mg/kg dose.; format: functional; how it was run: as §1
Cavia porcellus [8] = species on record: Cavia porcellus; test: Compound was tested for antiarrhythmic activity expressed as resting membrane potential (RMP) in guinea pig atria at 4 ug/mL concentration; format: functional; details: Heart; how it was run: as §2
Rattus norvegicus [9] = test: Compound was tested for antagonism of Ventricular Fibrilloflutter (VF) evoked by coronary artery ligation in the rat measured at 0.5 mg/kg dose; format: functional, Heart
How it was run: (§4)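 Male Wistar rats, anaesthetised and artificially ventilated, with left thoracotomy; silk suture under main left coronary artery. After stabilization, test drug or vehicle i.v.; 14 min later isoprenaline 10 μg/kg; 1 min after that the ligature was tightened and VF incidence recorded over 30 min. Carotid pressure and lead II ECG monitored continuously. 7-12 animals per group.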

Rattus norvegicus [10] = test: Effective dose of compound that antagonized arrhythmias evoked by coronary artery ligation in the rat was measured at 0.5 mg/kg dose; format: functional
Cavia porcellus [11] = species on record: Cavia porcellus; test: Compound was tested for antiarrhythmic activity expressed as resting membrane potential (RMP) in guinea pig atria at 8 ug/mL concentration; format: functional; details: Heart; how it was run: as §2
Rattus norvegicus [12] = species on record: Rattus norvegicus; test: Maximum increase in heart rate evoked by isoprenaline.; format: functional; how it was run: as §1
Cavia porcellus [13] = species on record: Cavia porcellus; test: Compound was tested for antiarrhythmic activity (time taken to reach 90% repolarization) in guinea pig atria at 4(ug/mL) concentration; format: functional, Heart; how it was run: as §2
Rattus norvegicus [14] = test: Compound was tested for antagonism of Ventricular Fibrilloflutter (VF) evoked by coronary artery ligation in the rat measured at 0.2 mg/kg dose; format: functional, Heart; how it was run: as §4
Cavia porcellus [15] = species on record: Cavia porcellus; test: Compound was tested for antiarrhythmic activity expressed as action potential height (AP) in guinea pig atria at 2(ug/mL) concentration; format: functional, Heart; how it was run: as §2
Cavia porcellus [16] = species on record: Cavia porcellus; test: Compound was tested for antiarrhythmic activity (time taken to reach 50% repolarization) in guinea pig atria at 2(ug/mL) concentration; format: functional, Heart; how it was run: as §2
Cavia porcellus [17] = species on record: Cavia porcellus; test: Compound was tested for antiarrhythmic activity (time taken to reach 90% repolarization) in guinea pig atria at 8(ug/mL) concentration; format: functional, Heart; how it was run: as §2
Cavia porcellus [18] = species on record: Cavia porcellus; test: Compound was tested for antiarrhythmic activity expressed as action potential height (AP) in guinea pig atria at 8(ug/mL) concentration; format: functional, Heart; how it was run: as §2
Cavia porcellus [19] = species on record: Cavia porcellus; test: Compound was tested for antiarrhythmic activity (maximum rate of phase 0 depolarization- MRD) in guinea pig atria at 2(ug/mL) concentration; format: functional, Heart; how it was run: as §2
Mus musculus [20] = species on record: Mus musculus; test: ED 50 value against aconitine-induced arrhythmias in mice; format: functional
How it was run: (§5)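 Anaesthetised mice were given test compound intraperitoneally, then aconitine intravenously to induce arrhythmia. At least three doses were tested in separate groups (n = 6-10). ED50 is the dose raising the arrhythmogenic aconitine dose 50% above the control requirement.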

Cavia porcellus [21] = species on record: Cavia porcellus; test: Compound was tested for antiarrhythmic activity (time taken to reach 90% repolarization) in guinea pig atria at 2(ug/mL) concentration; format: functional, Heart; how it was run: as §2
Rattus norvegicus [22] = test: Antagonism of Ventricular Fibrilloflutter (VF) evoked by coronary artery ligation in the rat measured at 2 mg/kg dose; format: functional, Heart; how it was run: as §4
Cavia porcellus [23] = species on record: Cavia porcellus; test: Compound was tested for antiarrhythmic activity (maximum rate of phase 0 depolarization- MRD) in guinea pig atria at 4(ug/mL) concentration; format: functional, Heart; how it was run: as §2
Cavia porcellus [24] = species on record: Cavia porcellus; test: Compound was tested for antiarrhythmic activity (time taken to reach 50% repolarization) in guinea pig atria at 4(ug/mL) concentration; format: functional, Heart; how it was run: as §2
Rattus norvegicus [25] = test: Effect on heart rate after isoprenaline induced tachycardia in the anesthetized rat at 0.5 mg/kg dose; format: functional; how it was run: as §3
Cavia porcellus [26] = species on record: Cavia porcellus; test: Compound was tested for antiarrhythmic activity (maximum rate of phase 0 depolarization- MRD) in guinea pig atria at 8(ug/mL) concentration; format: functional, Heart; how it was run: as §2
Rattus norvegicus [27] = test: Effect on heart rate before isoprenaline induced tachycardia in the anesthetized rat at 2 mg/kg dose; format: functional; how it was run: as §1
Rattus norvegicus [28] = test: Effective dose that antagonized arrhythmias evoked by coronary artery ligation in the rat was measured at 1.0 mg/kg dose; format: functional
Rattus norvegicus [29] = test: Compound was tested for antagonism of Ventricular Fibrilloflutter (VF) evoked by coronary artery ligation in the rat measured at 1 mg/kg dose; format: functional, Heart; how it was run: as §4
Rattus norvegicus [30] = test: Effect on heart rate after isoprenaline induced tachycardia in the anesthetized rat at 2 mg/kg dose; format: functional; how it was run: as §3
Rattus norvegicus [31] = test: Effect on heart rate on 1 min post isoprenaline induced tachycardia in the anesthetized rat at 2.0 mg/kg dose.; format: functional; how it was run: as §1
Mus musculus [32] = species on record: Mus musculus; test: ED 50 value against aconitine-induced arrhythmias in mice; IA is Inactive; format: functional, organism-based; how it was run: as §5
Rattus norvegicus [33] = species on record: Rattus norvegicus; test: Maximum increase in heart rate evoked by isoprenaline; format: functional; how it was run: as §1
Rattus norvegicus [34] = test: Effect of teh compound on heart rate on 1 min post isoprenaline induced tachycardia in the anesthetized rat at 2.0 mg/kg dose.; format: functional; how it was run: as §3
Rattus norvegicus [35] = test: Compound that antagonized arrhythmias evoked by coronary artery ligation in the rat was measured at 1.0 mg/kg dose; format: functional; how it was run: as §4

Row | Compound | Change (Rattus norvegicus [1]) [%] | AP (Cavia porcellus [2]) [mV] | APD50 (Cavia porcellus [3]) [ms] | RMP (Cavia porcellus [4]) [mV] | EC25 (Cavia porcellus [6]) [µg/mL] | RMP (Cavia porcellus [8]) [mV] | VF (Rattus norvegicus [9]) [%] | RMP (Cavia porcellus [11]) [mV] | Increase (Rattus norvegicus [12]) [%] | APD90 (Cavia porcellus [13]) [ms] | AP (Cavia porcellus [15]) [mV] | APD50 (Cavia porcellus [16]) [ms] | APD90 (Cavia porcellus [17]) [ms] | AP (Cavia porcellus [18]) [mV] | MRD (Cavia porcellus [19]) [V s-1] | APD90 (Cavia porcellus [21]) [ms] | VF (Rattus norvegicus [22]) [%] | MRD (Cavia porcellus [23]) [V s-1] | APD50 (Cavia porcellus [24]) [ms] | MRD (Cavia porcellus [26]) [V s-1] | further results
1 | CN(C)C1[C@H](O)C[C@H]2[C@@H]3CCc4cc(O)ccc4[C@H]3CC[C@]12C (stereo partly specified) | -1.8 | 73.5 | 43.5 | 70.1 | 1.86 (≈ 5.9 µM) | 71.8 | 13 | 69.3 | 12.9 | 74.2 | 78.9 | 29.6 | 98.9 | 69.9 | 86 | 70.9 | 0 | 60.1 | 29 | 30.5 | Heart rate (Rattus norvegicus [5]): 442 beats min-1; Heart rate (Rattus norvegicus [7]): 490 beats min-1; ED50 (Rattus norvegicus [10]): 0.15 mg/kg; VF (Rattus norvegicus [14]): 33%; ED50 (Mus musculus [20]): 11.5 mg/kg; Heart rate (Rattus norvegicus [25]): 434 beats min-1
2 | CN(C)C1[C@H](O)C[C@H]2[C@@H]3CCc4cc(OCC(O)CNC(C)(C)C)ccc4[C@H]3CC[C@]12C (stereo partly specified) | -17.3 |  |  |  | 17.1 (≈ 38.5 µM) |  | 44 |  | 4.6 |  |  |  |  |  |  |  | 0 |  |  |  | Heart rate (Rattus norvegicus [27]): 393 beats min-1; ED50 (Rattus norvegicus [28]): 0.5 mg/kg; VF (Rattus norvegicus [29]): 38%; Heart rate (Rattus norvegicus [30]): 325 beats min-1; Heart rate (Rattus norvegicus [31]): 340 beats min-1; ED50 (Mus musculus [32]): inactive
3 | CC(C)NCC(O)COc1ccc2c(c1)CC[C@@H]1[C@@H]2CC[C@]2(C)C(N(C)C)[C@H](O)C[C@@H]12 (stereo partly specified) | -7.1 | 81.6 | 19.5 | 71 | 13.7 (≈ 31.8 µM) | 70.4 |  | 69.1 |  | 64.8 | 83.8 | 26 | 64.9 | 79.5 | 139.5 | 69.8 |  | 124 | 20.7 | 139.3 | Heart rate (Rattus norvegicus [27]): 394 beats min-1; Increase (Rattus norvegicus [33]): 0%; VF (Rattus norvegicus [29]): 13%; Heart rate (Rattus norvegicus [30]): 366 beats min-1; Heart rate (Rattus norvegicus [34]): 366 beats min-1; ED50 (Mus musculus [32]): inactive; ED50 at 1 mg/kg (Rattus norvegicus [35]): < 1 mg/kg
